Measurements as given in ChEMBL document CHEMBL4011604, “Bishomoisoprenoid triazole bisphosphonates as inhibitors of geranylgeranyl diphosphate synthase” (Bioorg Med Chem, 2017).
Calls of active or inactive are those of the source. The calls are words filed in the database; no cut-off is given here.

Columns and labels:
Homo sapiens [1] = organism: Homo sapiens; assay: Inhibition of Rab GGTase2 in human RPMI8226 cells assessed as decrease in Rab6 geranylgeranylation at 5 to 50 uM after 48 hrs by western blot analysis; format: cell-based
Method in brief: (§1)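 Membrane-bound Rab6 measured in RPMI-8226 cells treated 48 h (lovastatin 10 μM positive control). Cells lysed with Triton X-114 and the detergent (membrane) fraction immunoblotted for Rab6, with calnexin as loading control. Densitometry gives Rab6/calnexin relative to untreated cells.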

[2] = target: geranylgeranyltransferase type-I (Rattus norvegicus, UniProt P53610+Q04631); assay: Inhibition of recombinant rat GGTase1 expressed in Escherichia coli using GGDP as substrate measured after 2 hrs by dansyl-GCVLS dye based fluorescence assay
Method in brief: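 Recombinant GGTase I 24 nM added to 50 mM HEPPSO, 5 mM TCEP-HCl containing 10 μM GGDP and 5 μM dansyl-GCVLS. Incubated 2 h at 30 °C with or without compound, with prenylation tracked as dansyl fluorescence increase (ex 340 / em 520 nm) over time. IC50 from Chou–Talalay curve fitting.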

[3] = Inhibition of recombinant rat FTase using FDP as substrate measured after 1 hr by dansyl-GCVLS dye based fluorescence assay
Method in brief: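 Recombinant FTase 18 nM started reactions in 50 mM HEPPSO, 5 mM TCEP-HCl, 5 mM MgCl2 with 10 μM FDP and 5 μM dansyl-GCVLS, 30 °C for 1 h, with or without compound. Peptide prenylation followed as rise in dansyl fluorescence (ex 340 / em 520 nm) over time. IC50 by Chou–Talalay analysis.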

[4] = target: T1, Farnesyl pyrophosphate synthase (Homo sapiens, UniProt P14324); assay: Inhibition of recombinant FDPS (unknown origin) using GPP as substrate pretreated for 10 mins followed by substrate addition after 30 mins in presence of [14C]-IPP by liquid scintillation counting method
T1 sequence (P14324 whole entry): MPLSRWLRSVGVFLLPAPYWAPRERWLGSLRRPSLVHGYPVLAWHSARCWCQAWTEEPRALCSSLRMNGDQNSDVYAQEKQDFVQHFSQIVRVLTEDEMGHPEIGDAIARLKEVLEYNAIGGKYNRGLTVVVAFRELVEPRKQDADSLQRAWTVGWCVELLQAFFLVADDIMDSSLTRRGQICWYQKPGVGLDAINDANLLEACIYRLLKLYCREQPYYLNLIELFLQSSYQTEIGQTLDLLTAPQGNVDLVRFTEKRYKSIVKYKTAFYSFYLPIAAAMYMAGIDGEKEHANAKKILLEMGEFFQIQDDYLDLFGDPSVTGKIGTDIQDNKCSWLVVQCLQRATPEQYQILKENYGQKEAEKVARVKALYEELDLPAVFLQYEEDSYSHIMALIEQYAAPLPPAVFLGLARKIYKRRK
Method in brief: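 Recombinant FDPS assayed by a previously described method, each concentration in duplicate, three independent experiments. IC50 derived from concentration-response curves by Chou–Talalay median-effect analysis.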

[5] = target: T2, Geranylgeranyl transferase type I (Homo sapiens) (UniProt P49354+P53609); assay: Inhibition of GGTase1 in human RPMI8226 cells assessed as decrease in Rap1a geranylgeranylation at 0.1 to 50 uM after 48 hrs by Western blot method; format: cell-based
Method in brief: (§2)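 RPMI-8226 myeloma cells exposed 48 h to test compounds over a range of concentrations, lovastatin 10 μM as positive control. Whole-cell RIPA lysates with protease/phosphatase inhibitors, protein by BCA; equal protein run on SDS-PAGE and immunoblotted with antibody recognising only unmodified Rap1a, β-tubulin as loading control, HRP secondary with ECL detection.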

Homo sapiens [6] = organism: Homo sapiens; assay: Inhibition of Rab GGTase2 in human RPMI8226 cells assessed as decrease in Rab GTPase geranylgeranylation by measuring accumulation of intracellular lambda light chain at 0.1 to 50 uM after 48 hrs by ELISA; format: cell-based
Method in brief: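 Intracellular lambda light chain in RPMI-8226 cells after 48 h incubation with compounds (lovastatin 10 μM positive control). Quantified by human lambda light chain ELISA on whole-cell lysate and normalised to BCA total protein. Results given as percent of untreated control, mean + SD, n=3. Significance by unpaired two-tailed t-test, p < 0.05.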

[7] = target: T2, Geranylgeranyl transferase type I (Homo sapiens); assay: Inhibition of GGTase1 in human RPMI8226 cells assessed as decrease in Rap1a geranylgeranylation at 0.5 uM after 48 hrs by Western blot method; format: cell-based; method in brief: as §2
Homo sapiens [8] = organism: Homo sapiens; assay: Inhibition of Rab GGTase2 in human RPMI8226 cells assessed as disruption of Rab6 geranylgeranylation at 1 to 10 uM after 48 hrs by western blot analysis; format: cell-based; method in brief: as §1
[9] = target: T3, Geranylgeranyl pyrophosphate synthase (Homo sapiens, UniProt O95749); assay: Inhibition of recombinant GGDPS (unknown origin) using FPP as substrate pretreated for 10 mins followed by substrate addition after 30 mins in presence of [14C]-IPP by liquid scintillation counting analysis
T3 sequence (O95749 whole entry): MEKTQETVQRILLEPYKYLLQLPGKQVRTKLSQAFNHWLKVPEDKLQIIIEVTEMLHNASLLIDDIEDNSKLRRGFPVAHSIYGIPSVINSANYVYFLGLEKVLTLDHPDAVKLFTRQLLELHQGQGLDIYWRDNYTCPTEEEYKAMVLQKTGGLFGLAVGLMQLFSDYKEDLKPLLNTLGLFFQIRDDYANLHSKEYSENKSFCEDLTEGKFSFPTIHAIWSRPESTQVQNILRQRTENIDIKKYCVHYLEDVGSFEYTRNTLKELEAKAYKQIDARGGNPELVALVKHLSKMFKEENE
Method in brief: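 Recombinant GGDPS from a commercial source; compounds tested in duplicate at multiple concentrations, three independent experiments. IC50 values from concentration-response curves by Chou–Talalay median-effect analysis.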

Homo sapiens [10] = organism: Homo sapiens; assay: Inhibition of Rab GGTase2 in human RPMI8226 cells assessed as decrease in Rab6 geranylgeranylation after 48 hrs by western blot analysis; format: cell-based
Method in brief: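 RPMI-8226 cells, 48 h with varying compound concentrations, lovastatin 10 μM as control. Cells lysed with Triton X-114; detergent (membrane) fraction immunoblotted for Rab6 with calnexin loading control. Rab6 band densitometry normalised to calnexin, then to untreated cells (relative intensity).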

[11] = target: T2, Geranylgeranyl transferase type I (Homo sapiens); assay: Inhibition of GGTase1 in human RPMI8226 cells assessed as decrease in Rap1a geranylgeranylation after 48 hrs by Western blot method; format: cell-based
Method in brief: as §2, with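 “varying compound” for “test compounds over a range of”, “Whole-cell lysate made in” for “Whole-cell”, “buffer” for “lysates”, “SDS-PAGE, blotted to PVDF, probed” for “SDS-PAGE and immunoblotted”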

Homo sapiens [12] = organism: Homo sapiens; assay: Inhibition of Rab GGTase2 in human RPMI8226 cells assessed as decrease in Rab GTPase geranylgeranylation by measuring accumulation of intracellular lambda light chain after 48 hrs by ELISA; format: cell-based
Method in brief: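 RPMI-8226 cells treated 48 h with varying compound concentrations (lovastatin 10 μM control). Intracellular lambda light chain in whole-cell lysate quantified by human lambda ELISA, normalised to total protein (BCA), expressed as percent of untreated control; mean + SD, n=3; unpaired two-tailed t-test, p < 0.05.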

IC50 [2] [µM]	IC50 [3] [µM]	IC50 [4] [µM]	inhibition [5]	inhibition [7]	SMILES	inhibition (Homo sapiens [1])	inhibition (Homo sapiens [6])	inhibition (Homo sapiens [8])	IC50 [9] [µM]	INH (Homo sapiens [10]) [µM]	INH [11] [µM]	INH (Homo sapiens [12]) [µM]
> 100	> 100	33.3	Active		CC(C)=CCC/C(C)=C/CCCn1cc(CC(P(=O)(O)O)P(=O)(O)O)nn1	Active	Active					
> 100	> 100	29.8		Active	CC(C)=CCC/C(C)=C\CCCn1cc(CC(P(=O)(O)O)P(=O)(O)O)nn1		Active	Active				
> 100	> 100	> 100	Active		CC(C)=CCCCn1cc(CC(P(=O)(O)O)P(=O)(O)O)nn1	Active	Active		3.6			
					CC(C)=CCC/C(C)=C/CCn1cc(CC(P(=O)(O)O)P(=O)(O)O)nn1				0.17	0.09	0.09	0.09
